# Laboratory results as given in ChEMBL document CHEMBL4138071, “Synthesis, antioxidant and antitumoral activities of 5'-arylchalcogeno-3-aminothymidine (ACAT) derivatives” (Medchemcomm, 2017).
# Active and inactive are the calls of the source. The calls are words filed in the database; no cut-off is given here.
# Experiments:
# [1] = test system: 5637; assay: Cell cycle arrest in human 5637 cells assessed as reduction in accumulation at G1 phase at 12.5 uM by propidium iodide staining based flow cytometry; assay type: functional
# In short: (§1)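 5637 cells were seeded at 1x10^5 and synchronized 24 h in serum-free medium. They were then treated 24 h at 12,5 µM. DNA content was measured by propidium iodide staining with a kit and flow cytometry.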
# [2] = Antioxidant activity assessed as inhibition of Fe2+-induced phosphatidylcholine oxidation incubated for 1 hr by TBARS assay; assay type: functional
# [3] = test system: 5637; assay: Antiproliferative activity in human 5637 cells assessed as inhibition of cell growth incubated for 24 hrs by MTT assay; assay type: functional, cell-based; conditions: Homo sapiens, 5637, 24 h
# In short: (§2)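 Bladder carcinoma 5637 cells in log phase were grown in DMEM with 10% FBS at 37 °C, 5% CO2. They were seeded at 2 x 10^4 per well and treated 24 and 48 h, with DMSO up to 0.5% as vehicle. MTT was added for 3 h and A492 read. Inhibition = (1 − Abs treated/Abs control) x 100. Results are mean ± SEM.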
# [4] = test system: Mus musculus; assay: Renal toxicity in Swiss mouse assessed as effect on creatinine level at 100 umol/kg, sc after 7 days; assay type: organism-based; conditions: in vivo, 168 h
# In short: (§3)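 Adult male Swiss mice were randomized into two groups, n = 4 each. They received a subcutaneous injection of 100 μmol/kg compound or DMSO vehicle (1 mL/kg).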
# [5] = test system: 5637; assay: Antiproliferative activity in human 5637 cells assessed as inhibition of cell growth at 6.25 to 12.5 uM incubated for 48 hrs by MTT assay; assay type: functional; in short: as §2
# [6] = test system: Mus musculus; assay: Toxicity in Swiss mouse assessed as effect on kidney to body weight ratio level at 100 umol/kg, sc after 7 days; assay type: organism-based; conditions: in vivo, 168 h; in short: as §3
# [7] = test system: 5637; assay: Antiproliferative activity in human 5637 cells assessed as inhibition of cell growth at 6.25 to 12.5 uM incubated for 24 hrs by MTT assay; assay type: functional; in short: as §2
# [8] = Toxicity in Swiss mouse assessed as mortality level at 100 umol/kg, sc measured over 7 days; assay type: organism-based; conditions: in vivo, read-out: Activity; in short: as §3
# [9] = test system: Mus musculus; assay: Toxicity in Swiss mouse assessed as effect on brain to body weight ratio level at 100 umol/kg, sc after 7 days; assay type: organism-based; conditions: in vivo, 168 h; in short: as §3
# [10] = Thiol peroxidase-like activity assessed as induction of hydrogen peroxide decomposition at 450 uM using benzenethiol incubated for 20 mins; assay type: functional
# In short: (§4)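 This is a GPx-mimetic assay using benzenethiol (2.5 mM) instead of glutathione. The mix held ethanol, compound at final 0 - 450 μM or DMSO blank, and hydrogen peroxide (2.3 mM).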
# [11] = test system: Mus musculus; assay: Toxicity in Swiss mouse assessed as appearance of overt toxic signs at 100 umol/kg, sc measured over 7 days; assay type: organism-based; conditions: in vivo, 168 h; in short: as §3
# [12] = Thiol peroxidase-like activity assessed as induction of hydrogen peroxide decomposition at 55 to 225 uM using benzenethiol in presence of thiophenol incubated for 20 mins; assay type: functional; in short: as §4
# [13] = test system: Mus musculus; assay: Renal toxicity in Swiss mouse assessed as effect on urea level at 100 umol/kg, sc after 7 days; assay type: organism-based; conditions: in vivo, 168 h; in short: as §3
# [14] = Antioxidant activity assessed as DPPH radical scavenging activity at 0.5 mM measured at 77.3 +/- 10.3 mins; assay type: functional
# In short: (§5)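 Each compound mixed with 0.3 mM DPPH in ethanol. Most tests used 1 mM compound; the concentration curve covered final 0 - 1 mM. Absorbance at 518 nm was read every 30 min for 180 min. BHT served as positive control.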
# [15] = test system: Mus musculus; assay: Toxicity in Swiss mouse assessed as effect on water intake level at 100 umol/kg, sc measured over 7 days; assay type: organism-based; conditions: in vivo, 168 h; in short: as §3
# [16] = Antioxidant activity assessed as inhibition of Fe2+-induced phosphatidylcholine oxidation at 200 uM […] by TBARS assay; assay type: functional
# [17] = Antioxidant activity assessed as DPPH radical scavenging activity at 1 mM incubated for 90 mins; assay type: functional; in short: as §5
# [18] = test system: Mus musculus; assay: Toxicity in Swiss mouse assessed as effect on body weight level at 100 umol/kg, sc measured over 7 days; assay type: organism-based; conditions: in vivo, 168 h; in short: as §3
# [19] = test system: 5637; assay: Cell cycle arrest in human 5637 cells assessed as increase in accumulation at S phase at 12.5 uM by propidium iodide staining based flow cytometry; assay type: functional; in short: as §1
# [20] = test system: 5637; assay: Cell cycle arrest in human 5637 cells assessed as increase in accumulation at subG1 phase at 12.5 uM by propidium iodide staining based flow cytometry; assay type: functional; in short: as §1
# [21] = test system: 5637; assay: Antiproliferative activity in human 5637 cells assessed as inhibition of cell growth incubated for 48 hrs by MTT assay; assay type: functional, cell-based; conditions: Homo sapiens, 5637, 48 h; in short: as §2
# [22] = Antioxidant activity assessed as DPPH radical scavenging activity at 0.1 mM measured at >180 mins; assay type: functional; in short: as §5
# [23] = test system: Mus musculus; assay: Toxicity in Swiss mouse assessed as effect on spleen to body weight ratio level at 100 umol/kg, sc after 7 days; assay type: organism-based; conditions: in vivo, 168 h; in short: as §3
# [24] = test system: Mus musculus; assay: Toxicity in Swiss mouse assessed as effect on liver to body weight ratio level at 100 umol/kg, sc after 7 days; assay type: organism-based; conditions: in vivo, 168 h; in short: as §3
# [25] = test system: Mus musculus; assay: Toxicity in Swiss mouse assessed as effect on food intake level at 100 umol/kg, sc measured over 7 days; assay type: organism-based; conditions: in vivo, 168 h; in short: as §3
# [26] = test system: Mus musculus; assay: Hepatic toxicity in Swiss mouse assessed as effect on ALT level at 100 umol/kg, sc after 7 days; assay type: organism-based; conditions: in vivo, 168 h; in short: as §3
# [27] = Antioxidant activity assessed as DPPH radical scavenging activity at 0.25 mM measured at 104.7 +/- 10.0 mins; assay type: functional; in short: as §5
# [28] = Antioxidant activity assessed as DPPH radical scavenging activity at 1 mM measured at 38.7 +/- 8.9 mins; assay type: functional; in short: as §5
# [29] = Toxicity in human leukocytes assessed as reduction in cell viability at 100 uM incubated for 3 hrs; assay type: cell-based
# In short: (§6)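 Human leukocytes were isolated (2 x 10^6/mL) and incubated 3 h in Hank's buffer with 10% human plasma. Controls were DMSO 0.5% vehicle and 1 mM t-butyl hydroperoxide as positive control.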
# [30] = test system: Mus musculus; assay: Hepatic toxicity in Swiss mouse assessed as effect on AST level at 100 umol/kg, sc after 7 days; assay type: organism-based; conditions: in vivo, 168 h; in short: as §3
# [31] = Thiol peroxidase-like activity assessed as induction of hydrogen peroxide decomposition at 50 to 250 uM using benzenethiol incubated for 20 mins; assay type: functional; in short: as §4
# [32] = Antioxidant activity assessed as DPPH radical scavenging activity at 0.5 mM measured at 21.33 +/- 0.6 mins; assay type: functional
# In short: (§7)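 DPPH (0.3 mM) in ethanol was mixed with the test compound at final concentrations of 0–1 mM. Absorbance at 518 nm was read every 30 min for 180 min. BHT served as the positive control.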
# [33] = Antioxidant activity assessed as DPPH radical scavenging activity at 0.25 mM measured at 22.5 +/- 0.87 mins; assay type: functional; in short: as §7
# [34] = Toxicity in human leukocytes assessed as reduction in cell viability at 1 mM incubated for 3 hrs; assay type: cell-based; conditions: 1000 µM; in short: as §6
compound,measurement,setting,value
Cc1cn([C@H]2C[C@H](N)[C@@H](C[Te]c3ccccc3)O2)c(=O)[nH]c1=O,Activity,[1],Active
same,IC50,[2],4.67 µM
same,IC50,[3],6.61 µM
same,Activity,[4],Non-Toxic
same,growth inhibition (GI),[5],>50%
same,Activity,[6],Non-Toxic
same,growth inhibition (GI),[7],>50%
same,mortality at 168 h,[8],25%
same,Activity,[9],Non-Toxic
same,Activity,[10],Active
same,Activity,[11],Non-Toxic
same,Activity,[12],Active
same,Activity,[13],Non-Toxic
same,inhibition,[14],50%
same,Activity,[15],Non-Toxic
same,inhibition,[16],Active
same,inhibition,[17],Active
same,Activity,[18],Non-Toxic
same,Activity,[19],Active
same,Activity,[20],inactive
same,IC50,[21],7.94 µM
same,inhibition,[22],50%
same,Activity,[23],Non-Toxic
same,Activity,[24],Non-Toxic
same,Activity,[25],Non-Toxic
same,Activity,[26],Non-Toxic
same,inhibition,[27],50%
same,inhibition,[28],50%
same,Activity,[29],Non-Toxic
same,Activity,[30],Non-Toxic
Cc1cn([C@H]2C[C@H](N=[N+]=[N-])[C@@H](CO)O2)c(=O)[nH]c1=O [ZIDOVUDINE],IC50,[3],129 µM
Cc1ccc([Se]C[C@H]2O[C@@H](n3cc(C)c(=O)[nH]c3=O)C[C@@H]2N)cc1,Activity,[10],Active
same,inhibition,[16],inactive
same,inhibition,[17],inactive
same,IC50,[21],> 100 µM
Cc1cn([C@H]2C[C@H](N)[C@@H](CSc3ccc(Cl)cc3)O2)c(=O)[nH]c1=O,inhibition,[16],inactive
same,inhibition,[17],inactive
same,IC50,[21],> 100 µM
c1ccc([Se][Se]c2ccccc2)cc1,IC50,[2],233 µM
same,Activity,[31],Active
Cc1cc(C(C)(C)C)c(O)c(C(C)(C)C)c1,inhibition,[32],50%
same,inhibition,[33],50%
Cc1cn([C@H]2C[C@H](N)[C@@H](C[Se]c3ccccc3)O2)c(=O)[nH]c1=O,Activity,[10],Active
same,inhibition,[16],inactive
same,inhibition,[17],inactive
same,IC50,[21],> 100 µM
Cc1cn([C@H]2C[C@H](N)[C@@H](C[Se]c3ccc(Cl)cc3)O2)c(=O)[nH]c1=O,inhibition,[16],inactive
same,inhibition,[17],inactive
same,IC50,[21],> 100 µM
Cc1ccccc1[Se]C[C@H]1O[C@@H](n2cc(C)c(=O)[nH]c2=O)C[C@@H]1N,Activity,[10],Active
same,inhibition,[16],inactive
same,inhibition,[17],inactive
same,IC50,[21],> 100 µM
CC(C)(C)OO [TERT-BUTYL HYDROPEROXIDE],Activity,[34],40%
COc1ccc(SC[C@H]2O[C@@H](n3cc(C)c(=O)[nH]c3=O)C[C@@H]2N)cc1,Activity,[10],Active
same,inhibition,[16],inactive
same,inhibition,[17],inactive
same,IC50,[21],> 100 µM
COc1ccc([Se]C[C@H]2O[C@@H](n3cc(C)c(=O)[nH]c3=O)C[C@@H]2N)cc1,Activity,[10],Active
same,inhibition,[16],inactive
same,inhibition,[17],inactive
same,IC50,[21],> 100 µM
Cc1c(C)c2c(c(C)c1O)CC[C@@](C)(CCC[C@H](C)CCC[C@H](C)CCCC(C)C)O2 [ALPHA-TOCOPHEROL],IC50,[2],35.3 µM
O=c1c2ccccc2[se]n1-c1ccccc1,Activity,[31],Active
Cc1cn([C@H]2C[C@H](N)[C@@H](CSc3ccccc3)O2)c(=O)[nH]c1=O,inhibition,[16],inactive
same,inhibition,[17],inactive
same,IC50,[21],> 100 µM
Cc1ccc(SC[C@H]2O[C@@H](n3cc(C)c(=O)[nH]c3=O)C[C@@H]2N)cc1,inhibition,[16],inactive
same,inhibition,[17],inactive
same,IC50,[21],> 100 µM
